Measured values from ChEMBL document CHEMBL1126272, “Inhibition of collagenase by aranciamycin and aranciamycin derivatives” (J Med Chem, 1992).
Active and inactive are the calls of the source. The calls are words filed in the database; no cut-off is given here.

Assays:
[1] = target: Pancreatic elastase (Sus scrofa) (UniProt P08419+P00772); experiment: Inhibition of Pancreatic elastase at 10e-5 M; NI means no inhibition; assay type: protein assay
Procedure, shortened: (§1)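 Porcine pancreatic elastase diluted to 2 mg/mL in PBS pH 7.5. Substrate N-acetyl-Ala-Ala-Ala-p-nitroanilide, 0.2 mM in PBS with 5% DMSO, preincubated 5 min at 37 °C with or without compound. Enzyme then added and the reaction followed at 410 nm for 5 min. Compounds dissolved in DMSO, ≤0.5% in samples.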

[2] = target: Serine protease 1 (Homo sapiens) (UniProt P07477); experiment: Inhibitory activity against trypsin at 10e-5 M; NI = no inhibition
Serine protease 1 (Homo sapiens), sequence (P07477 whole entry): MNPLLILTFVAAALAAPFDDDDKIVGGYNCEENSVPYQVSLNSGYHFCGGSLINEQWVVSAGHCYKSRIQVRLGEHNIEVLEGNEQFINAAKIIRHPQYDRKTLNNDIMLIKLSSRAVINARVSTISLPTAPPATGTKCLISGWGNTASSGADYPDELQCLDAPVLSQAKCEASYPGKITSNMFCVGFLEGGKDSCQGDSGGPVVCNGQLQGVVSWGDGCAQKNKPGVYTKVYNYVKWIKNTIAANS
Procedure, shortened: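 Trypsin dissolved at 1 mg/mL in PBS pH 7.5. Substrate N-α-benzoyl-L-arginine-p-nitroanilide, 0.2 mM in PBS with 5% DMSO, preincubated 5 min at 37 °C with or without compound. Enzyme then added and the reaction followed at 410 nm for 5 min. Compounds dissolved in DMSO, ≤0.5% in samples.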

[3] = Concentration inhibiting [3H]TdR incorporation in Yoshida sarcoma tumor cells in vitro in rats; assay type: functional, cell-based, Rattus norvegicus
Procedure, shortened: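 Yoshida sarcoma cells kept by weekly intraperitoneal passage in Lewis rats. Peritoneal cells washed, placed in RPMI 1640 with 10% FCS at 37 °C, 5% CO2. Nonadherent cells taken after 2 h, set at 10^6 cells/mL, then exposed 24 h to compounds (10^-8–10^-4 M, DMSO ≤0.5%). [3H]thymidine (1 μCi/mL) given for the last 4 h. IC50 for incorporation into DNA read from dose-response curve.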

[4] = target: T1, Chymotrypsin-like elastase family member 2A (Sus scrofa) (UniProt P08419); experiment: Inhibitory activity against elastase at a concentration of 10e-5 M; NI means no inhibition; procedure, shortened: as §1
T1 sequence (whole entry): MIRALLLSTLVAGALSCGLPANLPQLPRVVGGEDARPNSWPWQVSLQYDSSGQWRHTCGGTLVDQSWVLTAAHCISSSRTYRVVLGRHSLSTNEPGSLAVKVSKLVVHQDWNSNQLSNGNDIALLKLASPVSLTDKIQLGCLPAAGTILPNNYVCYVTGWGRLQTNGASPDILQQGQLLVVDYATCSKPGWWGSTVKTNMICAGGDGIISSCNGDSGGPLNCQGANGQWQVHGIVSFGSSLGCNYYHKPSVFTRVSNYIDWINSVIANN

Pancreatic elastase (Sus scrofa), sequence (P00772 whole entry, looked up, one chain of several): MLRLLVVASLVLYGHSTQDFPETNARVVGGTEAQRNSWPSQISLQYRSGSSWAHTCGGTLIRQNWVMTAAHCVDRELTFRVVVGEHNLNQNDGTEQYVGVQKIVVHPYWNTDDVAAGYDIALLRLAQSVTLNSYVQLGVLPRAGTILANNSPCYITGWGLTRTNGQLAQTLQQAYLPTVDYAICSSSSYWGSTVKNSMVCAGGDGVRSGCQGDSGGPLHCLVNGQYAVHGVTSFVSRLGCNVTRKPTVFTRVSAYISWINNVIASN

For COC1C(O[C@@H]2c3c(cc4c(c3O)C(=O)c3c(O)cccc3C4=O)C(=O)[C@](C)(O)[C@H]2OC)OC(C)C(O)C1O (some centres undefined), the inhibition [1] was “inactive”, the inhibition [2] was “inactive” and the IC50 [3] was 1 µM.

With CO[C@H]1[C@H](O)c2c(cc3c(c2O)C(=O)c2c(O)cccc2C3=O)C(=O)[C@@]1(C)O the inhibition [1] was “inactive”, the inhibition [2] was “inactive” and the IC50 [3] was 0.6 µM.

With CC[C@@]1(O)C[C@H](O[C@H]2C[C@H](N(C)C)[C@H](O[C@H]3C[C@H](O)[C@H](O[C@H]4CCC(=O)[C@H](C)O4)[C@H](C)O3)[C@H](C)O2)c2c(cc3c(c2O)C(=O)c2c(O)cccc2C3=O)[C@H]1C(=O)OC [ACLARUBICIN] the inhibition [4] was “inactive”, the inhibition [2] was “inactive” and the IC50 [3] was less than 0.02 µM.

For CCOP(=O)(OCC)O[C@]1(C)C(=O)c2cc3c(c(O)c2[C@@H](OC2OC(C)C(O)C(O)C2OC)[C@@H]1OC)C(=O)c1c(O)cccc1C3=O (some centres undefined), the inhibition [1] was “inactive”, the inhibition [2] was “inactive” and the IC50 [3] was 0.63 µM.

For COC1C(O[C@@H]2c3c(cc4c(c3O)C(=O)c3c(O)cccc3C4=O)C(=O)[C@@](C)(O)[C@H]2OC)OC(C)C(OC(C)=O)C1OC(C)=O (some centres undefined), the inhibition [1] was “inactive”, the inhibition [2] was “inactive” and the IC50 [3] was 1.3 µM.

With COC1C(O[C@@H]2c3c(cc4c(c3O)C(=O)c3c(O)cccc3C4=O)C(=O)[C@@](C)(O)[C@H]2OC)OC(C)C(O)C1O[Si](C)(C)C(C)(C)C (some centres undefined) the inhibition [1] was “inactive”, the inhibition [2] was “inactive” and the IC50 [3] was 1.4 µM.

With COC1C(O[C@@H]2c3c(cc4c(c3O)C(=O)c3c(O)cccc3C4=O)C(=O)[C@@](C)(O)[C@H]2OC)OC(C)C(O)C1O (some centres undefined) the inhibition [1] was “inactive”, the inhibition [2] was “inactive” and the IC50 [3] was 2.2 µM.

With COC1C(O[C@@H]2c3c(cc4c(c3O)C(=O)c3c(O)c(N(C)C)cc(N(C)C)c3C4=O)C(=O)[C@@](C)(O)[C@H]2OC)OC(C)C(O)C1O (some centres undefined) the inhibition [1] was “inactive”, the inhibition [2] was “inactive” and the IC50 [3] was 5 µM.

With COC1C(O[C@@H]2c3c(cc4c(c3O)C(=O)c3c(O)cccc3C4=O)C(/N=N/S(=O)(=O)c3ccc(C)cc3)[C@@](C)(O)[C@H]2OC)OC(C)C(O)C1O (some centres undefined) the inhibition [1] was “inactive”, the inhibition [2] was “inactive” and the IC50 [3] was 3.9 µM.

For COC1C(O[C@@H]2c3c(cc4c(c3O)C(=O)c3c(ccc(N(C)C)c3O)C4=O)C(=O)[C@@](C)(O)[C@H]2OC)OC(C)C(O)C1O (some centres undefined), the inhibition [1] was “inactive”, the inhibition [2] was “inactive” and the IC50 [3] was 0.63 µM.

For COc1cccc2c1C(=O)c1c(O)c3c(c(O)c1C2=O)C[C@@](O)(C(=O)CO)C[C@@H]3O[C@H]1C[C@H](N)[C@H](O)[C@H](C)O1 [DOXORUBICIN], the inhibition [1] was “inactive”, the inhibition [2] was “inactive” and the IC50 [3] was less than 0.02 µM.

In the case of COC1C(C)OC(O[C@@H]2c3c(cc4c(c3O)C(=O)c3c(O)cccc3C4=O)C(=O)[C@@](C)(O)[C@H]2OC)C(OC)C1OC (some centres undefined), the inhibition [1] is reported as “inactive”, the inhibition [2] is reported as “inactive” and the IC50 [3] is reported as 4.7 µM.

For COc1cccc2c1C(=O)c1c(O)c3c(c(O)c1C2=O)C[C@@](O)(C(C)=O)C[C@@H]3O[C@H]1C[C@H](N)[C@H](O)[C@H](C)O1 [DAUNORUBICIN], the inhibition [1] was “inactive”, the inhibition [2] was “inactive” and the IC50 [3] was less than 0.02 µM.
